In ChEMBL document CHEMBL1156237, “Antiviral activity of benzimidazole derivatives. II. Antiviral activity of 2-phenylbenzimidazole derivatives” (Bioorg Med Chem, 2010):
Activity calls are given as the source filed them.

Key:
Coxsackievirus B2 = experiment: Antiviral activity against Human coxsackievirus B2 Ohio-1 infected in african green monkey Vero cells after 3 days by plaque reduction assay; type: functional, organism-based, Coxsackievirus B2 (strain Ohio-1); conditions: Enterovirus B, Vero, 72 h
Procedure, shortened: (§1)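 Plaque reduction assay. Vero 76 cells at 2 × 10^5/well, grown overnight to confluence in D-MEM with 10% FBS. Infected 2 h with 50–100 PFU/well, unadsorbed virus removed. Overlay of D-MEM with 1% inactivated FBS and 0.75% methylcellulose, with or without serial compound dilutions. Incubated at 37 °C for 3 days (HSV-1 KOS, CVB-2 Ohio-1) or 5 days (RSV A2). Fixed and stained with crystal violet in 50% ethanol; plaques counted; EC50 by linear regression.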

[1] = system: Human immunodeficiency virus 1; experiment: Antiviral activity against HIV1 3B infected in human MT4 cells assessed as protection from virus-induced cytopathogenicity after 4 days by MTT method; type: functional, organism-based
Procedure, shortened: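 MT-4 cells, 1 × 10^4/well in RPMI with or without serial compound dilutions, infected with HIV-1 IIIB, 100 CCID50 (m.o.i. 0.01). Protection from virus-induced cytopathogenicity read by MTT.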

Vaccinia virus = experiment: Antiviral activity against Vaccinia virus Elstree-Lister infected in african green monkey Vero cells after 3 days by plaque reduction assay; type: functional, organism-based; conditions: Orthopoxvirus vaccinia; for EC50: 72 h
[2] = Cytotoxicity against african green monkey Vero cells; type: cell-based; conditions: chlorocebus sabaeus
Procedure, shortened: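 Vero 76 monolayers exposed to serial compound dilutions, run in parallel on the same 24-well plates as the plaque-reduction assays. CC50 is the concentration reducing viability of mock-infected cells by 50%.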

[3] = system: Bovine viral diarrhea virus 1; experiment: Antiviral activity against Bovine viral diarrhea virus NADL infected in MDBK cells assessed as protection from virus-induced cytopathogenicity after 3 to 4 days by MTT method; type: functional, organism-based, Bovine viral diarrhea virus 1-NADL; conditions: Bovine viral diarrhea virus isolates and strains, MDBK
Procedure, shortened: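 Cytopathogenicity protection assay. MDBK cells at 3 × 10^4/well, grown overnight to confluence. Infected with BVDV NADL at m.o.i. 0.01 in MEM-E with 0.5% inactivated FBS, 1 mM Na pyruvate and 1% kanamycin. Serial compound dilutions added after 1 h. After 3–4 days at 37 °C, viability read by MTT; EC50 is the concentration giving 50% protection.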

Yellow fever virus = experiment: Antiviral activity against Yellow fever virus 17D infected in BHK cells assessed as protection from virus-induced cytopathogenicity after 3 to 4 days by MTT method; type: functional, organism-based
[4] = system: Mammalian orthoreovirus 1; experiment: Antiviral activity against Reovirus 1 3651 infected in BHK21 cells assessed as protection from virus-induced cytopathogenicity after 3 to 4 days by MTT method; type: functional, organism-based; conditions: for Activity: BHK-21
Human alphaherpesvirus 1 = experiment: Antiviral activity against HSV1 KOS infected in african green monkey Vero cells after 3 days by plaque reduction assay; type: functional, organism-based; conditions: Human alphaherpesvirus 1, KOS, 72 h; procedure, shortened: as §1
[5] = system: Respiratory syncytial virus; experiment: Antiviral activity against RSV A2 infected in african green monkey Vero cells after 5 days by plaque reduction assay; type: functional, organism-based; conditions: for EC50: human respiratory syncytial virus, A2, Vero, 120 h; procedure, shortened: as §1
[6] = system: Vesicular stomatitis virus; experiment: Antiviral activity against VSV Indiana lab infected in african green monkey Vero cells after 2 days by plaque reduction assay; type: functional, organism-based
Poliovirus 1 = experiment: Antiviral activity against Polio virus type1 Sabin strain Chat infected in african green monkey Vero cells after 2 days by plaque reduction assay; type: functional, organism-based, Human poliovirus 1 strain Sabin; conditions: Enterovirus C, 48 h
[7] = Cytotoxicity against MDBK cells after 48 to 96 hrs by MTT assay; type: cell-based, Bos taurus; conditions: cattle, MDBK cells
Procedure, shortened: (§2)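 Cell seeding: MDBK at 6 × 10^5 cells/mL in MEM-E with 10% horse serum and 1 mM Na pyruvate; BHK at 1 × 10^6 cells/mL in MEM-E with 10% FBS. Serial compound dilutions, 37 °C, 5% CO2. Viability of mock-infected cells by MTT after 48–96 h; CC50 is the concentration reducing viability by 50%.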

[8] = Cytotoxicity against human MT4 cells after 96 hrs by MTT assay; type: cell-based; conditions: MT4 cells
Procedure, shortened: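 Exponentially growing MT-4 cells at 1 × 10^5 cells/mL in RPMI-1640 with 10% FCS, exposed to serial compound dilutions at 37 °C, 5% CO2. Viability by MTT after 96 h; CC50 is the concentration reducing viability of mock-infected cells by 50%.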

[9] = Cytotoxicity against BHK cells after 48 to 96 hrs by MTT assay; type: cell-based, Mesocricetus auratus; conditions: hamster; procedure, shortened: as §2

Structure (SMILES) | EC50 (Coxsackievirus B2) [µM] | Activity [1] | Activity (Vaccinia virus) | CC50 [2] [µM] | EC50 [3] [µM] | EC50 (Yellow fever virus) [µM] | Activity [4] | EC50 (Human alphaherpesvirus 1) [µM] | Activity [5] | Activity [6] | EC50 (Poliovirus 1) [µM] | CC50 [7] [µM] | CC50 at 96 h [8] [µM] | CC50 [9] [µM] | EC50 (Vaccinia virus) [µM] | EC50 [5] [µM] | EC50 ([4]; Mammalian orthoreovirus 1, 3651, BHK-21) [µM]
Cn1c(-c2ccc(N)cc2)nc2cc(C(F)(F)F)ccc21 | 14 | inactive | inactive | > 100 | 69 | > 85 | inactive | > 100 | inactive | inactive | 20 | 74 | 20 | 85 | – | – | –
CC(=O)Nc1ccc(-c2nc3cc(C(F)(F)F)ccc3n2C2CCCCC2)cc1 | 9 | inactive | inactive | 30 | > 17 | > 15 | inactive | > 30 | inactive | inactive | > 30 | 17 | 24 | 15 | – | – | –
Cn1c(-c2ccc(NC(=O)CN3CCSCC3)cc2)nc2cc(C(F)(F)F)ccc21 | 22 | inactive | inactive | > 100 | 8 | 46 | inactive | > 100 | inactive | inactive | > 100 | > 100 | 10 | > 100 | – | – | –
COc1ccc(-c2nc3cc([N+](=O)[O-])ccc3[nH]2)c(OC)c1 | > 100 | inactive | – | > 100 | 45 | > 100 | – | > 100 | – | inactive | > 100 | > 100 | > 100 | > 100 | > 100 | > 100 | –
Nc1ccc(-c2nc3ccccc3[nH]2)cc1 | 19 | inactive | – | > 100 | 16 | > 100 | – | > 100 | – | inactive | > 100 | > 100 | 81 | > 100 | – | – | 85
COc1ccc(-c2nc3cc(C(F)(F)F)ccc3[nH]2)c(N)c1 | 6 | inactive | – | 50 | > 4 | 20 | – | > 50 | – | inactive | 18 | 4 | 5 | ≥ 100 | > 50 | > 50 | –
O=[N+]([O-])c1ccc(-c2nc3cc(C(F)(F)F)ccc3n2C23CC4CC(CC(C4)C2)C3)cc1 | > 100 | inactive | – | > 100 | > 100 | > 100 | – | > 100 | – | inactive | > 100 | > 100 | ≥ 100 | > 100 | > 100 | > 100 | –
COc1ccc(-c2nc3cc(C(F)(F)F)ccc3[nH]2)cc1 | 7 | inactive | – | 15 | 1 | > 100 | – | > 15 | – | inactive | > 15 | > 100 | 2 | > 100 | > 15 | > 15 | –
COc1cc(-c2nc3cc(C(F)(F)F)ccc3[nH]2)cc(OC)c1OC | 11 | inactive | – | 29 | > 18 | > 31 | – | > 29 | – | inactive | > 29 | 18 | 4 | 31 | > 29 | > 29 | –
